pIC50: −log10 of the molar value.
Tests used:
[1] = target: T1, 3',5'-cyclic-AMP phosphodiesterase 4B (Homo sapiens, UniProt Q07343); assay: Inhibition of human PDE4B by ELISA
[2] = Drug level in Wistar rat liver S9 fraction treated with N-(benzo[d]thiazol-6-yl)-3-(cyclopropylmethoxy)-4-(difluoromethoxy)benzamide at 20 uM in presence of NADPH by UPLC-MS/MS analysis; format: ADME, subcellular; conditions: s9, 20 µM
[3] = Intrinsic clearance in Wistar rat liver S9 fraction at 20 uM in presence of NADPH by UPLC-MS/MS analysis; format: ADME, subcellular
[4] = target: 3',5'-cyclic-AMP phosphodiesterase 4D (Homo sapiens, UniProt Q08499); assay: Inhibition of human PDE4D by ELISA
3',5'-cyclic-AMP phosphodiesterase 4D, sequence (Q08499 whole entry): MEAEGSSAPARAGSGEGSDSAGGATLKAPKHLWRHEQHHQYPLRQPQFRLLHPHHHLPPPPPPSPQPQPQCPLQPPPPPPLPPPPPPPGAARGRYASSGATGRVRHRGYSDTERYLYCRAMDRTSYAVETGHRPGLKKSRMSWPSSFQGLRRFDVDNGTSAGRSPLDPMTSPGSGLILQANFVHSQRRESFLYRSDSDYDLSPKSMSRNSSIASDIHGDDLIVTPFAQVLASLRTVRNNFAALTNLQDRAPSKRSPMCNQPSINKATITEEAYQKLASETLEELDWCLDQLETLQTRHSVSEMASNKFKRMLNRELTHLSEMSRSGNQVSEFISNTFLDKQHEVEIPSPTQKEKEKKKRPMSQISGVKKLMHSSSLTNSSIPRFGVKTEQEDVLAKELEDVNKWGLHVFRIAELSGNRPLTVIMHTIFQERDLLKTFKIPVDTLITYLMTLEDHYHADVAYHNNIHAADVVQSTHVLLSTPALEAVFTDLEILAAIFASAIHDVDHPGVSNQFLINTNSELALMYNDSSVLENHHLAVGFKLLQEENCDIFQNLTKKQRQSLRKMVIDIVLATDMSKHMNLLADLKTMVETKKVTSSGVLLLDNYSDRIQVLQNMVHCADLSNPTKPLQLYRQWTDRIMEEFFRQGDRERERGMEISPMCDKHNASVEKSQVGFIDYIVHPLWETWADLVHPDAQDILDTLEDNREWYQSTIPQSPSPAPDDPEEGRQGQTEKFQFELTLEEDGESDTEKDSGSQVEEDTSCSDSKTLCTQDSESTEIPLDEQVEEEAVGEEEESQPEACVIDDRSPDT

[5] = AUC (0 to t) in Sprague-Dawley rat at 1 mg/kg, sc administered as single dose by UPLC-MS/MS analysis; format: ADME, organism-based; conditions: in vivo
[6] = Protein binding in human plasma after 5 hrs by equilibrium dialysis method; format: ADME, cell-free; conditions: read-out: PPB (converted)
How it was run: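 Equilibrium dialysis across a cellulose membrane (MWCO 12-14 kDa) against isotonic PBS pH 7.4, with human plasma, 37°C for 5 hr. Compound in the plasma and buffer compartments measured by validated RP-HPLC-UV. %Bound = [1 − (buffer conc/plasma conc)] × 100.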

[7] = Tmax in Sprague-Dawley rat at 1 mg/kg, sc administered as single dose by UPLC-MS/MS analysis; format: ADME, organism-based; conditions: in vivo
[8] = Metabolic stability in Wistar rat liver S9 fraction assessed as parent compound remaining at 20 uM in presence of NADPH by UPLC-MS/MS analysis; format: ADME, subcellular; conditions: read-out: Stability
Homo sapiens = species: Homo sapiens; assay: Selectivity ratio of IC50 for human PDE4D to IC50 for human PDE4B
[9] = Cmax in Sprague-Dawley rat at 1 mg/kg, sc administered as single dose by UPLC-MS/MS analysis; format: ADME, organism-based; set-up: dose 1 mg/kg, route subcutaneous; conditions: in vivo
[10] = target: T1, 3',5'-cyclic-AMP phosphodiesterase 4B; assay: Inhibition of PDE4B (unknown origin) assessed as increase in cAMP level by measuring cAMP level after 3 hrs by cell based ELISA
[11] = target: T1, 3',5'-cyclic-AMP phosphodiesterase 4B; assay: Inhibition of PDE4B (unknown origin) assessed as increase in cAMP level after 3 hrs by cell based ELISA relative to roflumilast
[12] = Half life in Wistar rat liver S9 fraction at 20 uM in presence of NADPH by HPLC-UV analysis; format: ADME, subcellular
How it was run: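 Phase I stability in liver S9 (9,000× g) from male Wistar rats, prepared at 0–4°C. […] Stopped with cold acetonitrile plus chlorzoxazone internal standard. Centrifuged, then intact compound quantified by HPLC-UV; t1/2 and CLint derived from this.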

[13] = Half life in Sprague-Dawley rat at 1 mg/kg, sc administered as single dose by UPLC-MS/MS analysis; format: ADME, organism-based; conditions: in vivo
[14] = AUC (0 to infinity) in Sprague-Dawley rat at 1 mg/kg, sc administered as single dose by UPLC-MS/MS analysis; format: ADME, organism-based; set-up: dose 1 mg/kg, route subcutaneous, time infinity; conditions: in vivo
[15] = target: T1, 3',5'-cyclic-AMP phosphodiesterase 4B; assay: Inhibition of PDE4B (unknown origin) assessed as reduction in TNFalpha level after 1.5 hrs by cell based ELISA; conditions: concentration not given here
[16] = Drug metabolism in Wistar rat liver S9 fraction assessed as aromatic hydroxylation of benzathiazole moiety at 20 uM in presence of NADPH by UPLC-MS/MS analysis; format: ADME, subcellular; conditions: s9, 20 µM
[17] = Drug metabolism in Wistar rat liver S9 fraction assessed as 3-(cyclopropylmethoxy)-4-(difluoromethoxy)-N-(2-hydroxybenzo[d]thiazol-6-yl)benzamide formation at 20 uM in presence of NADPH by UPLC-MS/MS analysis; format: ADME, subcellular; conditions: s9, 20 µM
[18] = Drug metabolism in Wistar rat liver S9 fraction assessed as N-(4-amino-3-mercaptophenyl)-3-(cyclopropylmethoxy)-4-(difluoromethoxy)benzamide formation at 20 uM in presence of NADPH by UPLC-MS/MS analysis; format: ADME, subcellular; conditions: s9, 20 µM

T1 sequence (Q07343 whole entry): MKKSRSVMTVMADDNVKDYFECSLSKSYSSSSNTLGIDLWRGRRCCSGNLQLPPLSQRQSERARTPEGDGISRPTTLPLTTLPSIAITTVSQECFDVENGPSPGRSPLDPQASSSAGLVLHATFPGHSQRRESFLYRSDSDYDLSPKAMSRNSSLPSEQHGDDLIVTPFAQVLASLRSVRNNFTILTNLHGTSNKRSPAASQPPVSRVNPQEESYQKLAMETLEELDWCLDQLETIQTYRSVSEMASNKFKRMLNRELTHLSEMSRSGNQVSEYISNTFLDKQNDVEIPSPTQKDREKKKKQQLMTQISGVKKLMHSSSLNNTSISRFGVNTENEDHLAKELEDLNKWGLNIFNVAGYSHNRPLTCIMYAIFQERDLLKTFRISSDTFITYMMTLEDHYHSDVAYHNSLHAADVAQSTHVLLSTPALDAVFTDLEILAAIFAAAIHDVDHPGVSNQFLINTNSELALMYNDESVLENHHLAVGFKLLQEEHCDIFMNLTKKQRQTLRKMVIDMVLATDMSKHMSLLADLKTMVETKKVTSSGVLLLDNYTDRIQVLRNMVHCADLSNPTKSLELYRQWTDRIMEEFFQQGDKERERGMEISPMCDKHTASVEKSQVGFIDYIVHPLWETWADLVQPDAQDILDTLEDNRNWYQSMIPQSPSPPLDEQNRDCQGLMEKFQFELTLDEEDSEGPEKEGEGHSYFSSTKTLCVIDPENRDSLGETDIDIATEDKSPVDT

With `O=C(Nc1nc2ccc(Cl)cc2s1)c1ccc(OC(F)F)c(OCC2CC2)c1` as the compound, how does the pIC50 [1] read?
The pIC50 was 8.91.

With `CCOc1ccc2nc(NC(=O)c3ccc(OC(F)F)c(OCC4CC4)c3)sc2c1` as the compound, how does the pIC50 [1] read?
Its pIC50 is 8.53.

With `O=C(Nc1nccs1)c1ccc(OC(F)F)c(OCC2CC2)c1` as the compound, how does the pIC50 [1] read?
Its pIC50 is 8.80.

With `COc1cc2nc(NC(=O)c3ccc(OC(F)F)c(OCC4CC4)c3)sc2cc1OC` as the compound, how does the pIC50 [1] read?
The pIC50 was 8.93.

For `Nc1ccc(NC(=O)c2ccc(OC(F)F)c(OCC3CC3)c2)cc1S`, which Drug metabolism [2] is on record?
The Drug metabolism was “Metabolite_Detected”.

With `O=C(Nc1nc2ccc(F)cc2s1)c1ccc(OC(F)F)c(OCC2CC2)c1` as the compound, how does the pIC50 [1] read?
Its pIC50 is 8.73.

With `Cc1nc2ccc(NC(=O)c3ccc(OC(F)F)c(OCC4CC4)c3)cc2s1` as the compound, how does the pIC50 [1] read?
The pIC50 was 8.90.

Which CLint at 20 µM [3] does the source give for `O=C(Nc1ccc2nc(S)sc2c1)c1ccc(OC(F)F)c(OCC2CC2)c1` here?
Its CLint at 20 µM is 5.67 mL/min/kg.

What about the pIC50 [4] of the same compound?
The pIC50 was 8.34.

What about the AUC(0-t) [5] of the same compound?
The AUC(0-t) was 622 µg·h/mL.

And the fraction unbound at 5 h [6]?
Its fraction unbound at 5 h is 0.463.

What about the Tmax [7] of the same compound?
The Tmax was 2 h.

What about the remaining at 20 µM [8] of the same compound?
The remaining at 20 µM was 84.2%.

And the pIC50 [1]?
The pIC50 was 9.12.

And the Ratio IC50 (Homo sapiens)?
Its Ratio IC50 is 6.05.

What about the Cmax [9] of the same compound?
The Cmax was 114 µg/mL.

And the Activity [10]?
Its Activity is 4.45 pmol/mL.

And the fold change (FC) [11]?
Its fold change (FC) is over 2.

And the half-life at 20 µM [12]?
The half-life at 20 µM was 4.13 h.

And the half-life [13]?
Its half-life is 22 h.

What about the AUC(0-inf) [14] of the same compound?
The AUC(0-inf) was 1040 µg·h/mL.

And the inhibition [15]?
The inhibition was 67.8%.

With `N#Cc1ccc2nc(NC(=O)c3ccc(OC(F)F)c(OCC4CC4)c3)sc2c1` as the compound, how does the pIC50 [1] read?
The pIC50 was 8.89.

With `O=C(Nc1ccc2nc(O)sc2c1)c1ccc(OC(F)F)c(OCC2CC2)c1` as the compound, how does the Drug metabolism [2] read?
Its Drug metabolism is “Metabolite_Detected”.

With `COc1ccc2nc(NC(=O)c3ccc(OC(F)F)c(OCC4CC4)c3)sc2c1` as the compound, how does the pIC50 [1] read?
The pIC50 was 8.64.

With `O=C(Nc1nc2ccc([N+](=O)[O-])cc2s1)c1ccc(OC(F)F)c(OCC2CC2)c1` as the compound, how does the pIC50 [1] read?
Its pIC50 is 8.06.

Which results are given for `O=C(Nc1nc2ccccc2s1)c1ccc(OC(F)F)c(OCC2CC2)c1`?
CLint at 20 µM [3]: 33.2 mL/min/kg; pIC50 [4]: 8.29; AUC(0-t) [5]: 594 µg·h/mL; Tmax [7]: 1 h; remaining at 20 µM [8]: 36.4%; pIC50 [1]: 9.24; Ratio IC50 (Homo sapiens): 8.89; Cmax [9]: 95.5 µg/mL; Drug metabolism [16]: Metabolite_Detected; Activity [10]: 2.68 pmol/mL; half-life at 20 µM [12]: 0.705 h; half-life [13]: 9.82 h; AUC(0-inf) [14]: 800 µg·h/mL; inhibition [15]: 58.6%

With `O=C(Nc1c(Cl)cncc1Cl)c1ccc(OC(F)F)c(OCC2CC2)c1` [ROFLUMILAST] as the compound, how does the CLint at 20 µM [3] read?
The CLint at 20 µM was 114 mL/min/kg.

And the AUC(0-t) [5]?
The AUC(0-t) was 449 µg·h/mL.

And the fraction unbound at 5 h [6]?
The fraction unbound at 5 h was 0.0151.

And the Tmax [7]?
Its Tmax is 1 h.

And the Cmax [9]?
The Cmax was 109 µg/mL.

What about the Activity [10] of the same compound?
Its Activity is 1.9 pmol/mL.

And the half-life at 20 µM [12]?
The half-life at 20 µM was 0.205 h.

And the half-life [13]?
The half-life was 6.94 h.

What about the AUC(0-inf) [14] of the same compound?
The AUC(0-inf) was 500 µg·h/mL.

And the inhibition [15]?
The inhibition was 70.3%.

With `COc1cccc2sc(NC(=O)c3ccc(OC(F)F)c(OCC4CC4)c3)nc12` as the compound, how does the pIC50 [1] read?
The pIC50 was 8.97.

Which results are given for `O=C(Nc1ccc2ncsc2c1)c1ccc(OC(F)F)c(OCC2CC2)c1`?
CLint at 20 µM [3]: 22.3 mL/min/kg; pIC50 [4]: 8.56; AUC(0-t) [5]: 892 µg·h/mL; fraction unbound at 5 h [6]: 0.0361; Tmax [7]: 2 h; remaining at 20 µM [8]: 36.8%; pIC50 [1]: 9.17; Ratio IC50 (Homo sapiens): 4.01; Cmax [9]: 86.2 µg/mL; half-life at 20 µM [12]: 1.05 h; half-life [13]: 22 h; AUC(0-inf) [14]: 1620 µg·h/mL; Drug metabolism [17]: Metabolite_Detected; Drug metabolism [18]: Metabolite_Detected

With `O=C(Nc1nc2ccc(C(F)(F)F)cc2s1)c1ccc(OC(F)F)c(OCC2CC2)c1` as the compound, how does the pIC50 [1] read?
Its pIC50 is 8.28.
